# Screening results as filed in PubChem BioAssay.
# DNMT1 inh: human DNMT1 methyltransferase inhibitors, primary screen, biochemical, molecular beacon, fluorescence, HinP1I cleavage, uHTS | DNA (cytosine-5)-methyltransferase 1 (Homo sapiens), P26358 | inhibition (reported as % activation of signal), % at 10 µM | 0.83% of 360,000 active; in the data active = inhibition above about 50%
# CASP6 VEID inh: human caspase-6 inhibitors, primary screen, biochemical, VEID-R110 fluorescence, single point, set 2 | AID 686996, 2013 | purified caspase-6, Z-VEID-R110 cleavage fluorescence | 0.53% of 350,000 active | inhibition, % at 12.5 µM;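 active = mean inhibition across replicates at least about 35%, with every replicate also reaching that limit, limit read from the data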;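 also: 0% = median of neutral control wells and 100% = no fluorescence left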
# HCV NS3 hel inh: inhibitors of HCV NS3 helicase, primary screen, biochemical, Cy5 molecular beacon fluorescence; AID 1800, 2009; inhibition, % at 10.9 µM; NS3 helicase DNA unwinding; Hepatitis C virus NS3 helicase; 0.56% of 290,000 active;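 active = inhibition above the mean of all tested compounds plus 3 SD, set per campaign, cut at about 35% in these data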;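 also: 0% = DMSO wells and 100% = thioflavine S control wells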
#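 System: HCV NS3 helicase fragment; control set: DMSO and thioflavine S; technique: Cy5 fluorescence at 0 and 60 min, beacon hairpin quenching; reagent: beacon DNA duplex substrate plus ATP; replicates: singlicate; schedule: 1 h reaction at 25 °C, ATP-initiated; medium: MOPS buffer pH 6.5 with MgCl2, DTT, Tween20, BSA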
# NSD2 HMT inh: NSD2 histone methyltransferase inhibitors, primary screen, biochemical, AlphaScreen, single concentration, set 2; NSD2 peptide methylation, 120 min; inhibition, % at 12.5 µM; 0.54% of 310,000 active; AID 743445, 2014; in the data active = inhibition above about 50%
# Target sequence (O96028 whole entry, looked up): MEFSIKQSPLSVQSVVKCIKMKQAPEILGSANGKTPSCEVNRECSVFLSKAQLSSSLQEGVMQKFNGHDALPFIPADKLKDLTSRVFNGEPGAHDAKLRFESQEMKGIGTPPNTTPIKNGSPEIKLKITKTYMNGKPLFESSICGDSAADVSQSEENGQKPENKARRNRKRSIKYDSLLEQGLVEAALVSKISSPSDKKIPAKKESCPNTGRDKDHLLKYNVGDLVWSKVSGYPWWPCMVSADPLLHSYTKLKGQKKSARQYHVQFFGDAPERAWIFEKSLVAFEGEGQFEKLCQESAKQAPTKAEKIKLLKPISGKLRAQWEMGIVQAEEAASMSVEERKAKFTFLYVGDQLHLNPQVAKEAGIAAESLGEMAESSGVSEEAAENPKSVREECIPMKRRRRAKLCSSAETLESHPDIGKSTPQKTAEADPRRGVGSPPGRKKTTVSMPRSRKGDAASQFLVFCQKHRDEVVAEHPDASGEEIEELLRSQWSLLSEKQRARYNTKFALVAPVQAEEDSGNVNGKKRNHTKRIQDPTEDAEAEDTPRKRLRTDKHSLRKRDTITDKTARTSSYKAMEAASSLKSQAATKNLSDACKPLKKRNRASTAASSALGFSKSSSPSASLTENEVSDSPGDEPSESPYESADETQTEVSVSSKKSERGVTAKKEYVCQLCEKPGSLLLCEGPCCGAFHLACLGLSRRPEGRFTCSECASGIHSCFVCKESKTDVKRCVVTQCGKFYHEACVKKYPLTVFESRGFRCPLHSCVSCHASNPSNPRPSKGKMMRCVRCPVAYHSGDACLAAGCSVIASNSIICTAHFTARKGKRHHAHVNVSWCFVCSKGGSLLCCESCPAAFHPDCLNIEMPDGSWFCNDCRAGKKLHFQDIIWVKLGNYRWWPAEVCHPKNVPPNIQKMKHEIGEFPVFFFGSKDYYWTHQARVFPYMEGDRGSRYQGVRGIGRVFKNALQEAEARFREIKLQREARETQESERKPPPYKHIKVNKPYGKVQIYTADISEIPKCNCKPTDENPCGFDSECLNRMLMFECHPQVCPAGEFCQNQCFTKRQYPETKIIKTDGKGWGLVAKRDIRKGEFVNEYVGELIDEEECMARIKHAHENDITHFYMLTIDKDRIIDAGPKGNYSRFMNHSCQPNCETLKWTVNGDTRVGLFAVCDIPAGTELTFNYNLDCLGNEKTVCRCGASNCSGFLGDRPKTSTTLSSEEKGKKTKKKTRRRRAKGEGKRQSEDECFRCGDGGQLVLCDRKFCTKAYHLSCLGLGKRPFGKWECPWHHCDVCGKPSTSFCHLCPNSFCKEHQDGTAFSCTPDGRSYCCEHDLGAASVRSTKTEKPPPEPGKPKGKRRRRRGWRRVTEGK
# NS3 hel confirm: HCV NS3 helicase inhibitors, retest, confirmation, biochemical, Cy5 molecular beacon fluorescence, triplicate. shares compounds with HCV NS3 hel inh. NS3 helicase DNA unwinding. inhibition, % at 10.9 µM. 31% of 1,600 active;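 active = inhibition above the mean of all tested compounds plus 3 SD, cutoff set per campaign, cut at about 36% in these data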
# FID counter trip: compounds displacing fluorescent DNA intercalator, artefact control for HCV NS3 helicase inhibitor project, biochemical, FID fluorescence, triplicate; shares compounds with HCV NS3 hel inh; DNA fluorescent intercalator displacement; inhibition, % at 7.9 µM; 4% of 1,600 active; AID 1945, 2009; in the data active = inhibition above about 37%;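 also: 0% = vehicle and 100% = reference compound; higher means more displacement of ethidium bromide from the DNA hairpin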
# DNA FID DR: compounds displacing fluorescent intercalator from DNA, dose response, counter-screen for HCV NS3 helicase inhibitor project, biochemical, fluorescence | IC50, µM | 120 tested, under 10 active | shares compounds with HCV NS3 hel inh | fluorescent intercalator displacement from DNA
# DNMT1 interf DR: spectral interference with molecular beacon fluorescence, dose response, artefact control for DNMT1 inhibitor project, biochemical, fluorescent molecular beacon; shares compounds with DNMT1 inh; spectral interference counter-screen; IC50, µM; 200 tested, under 10 active; AID 602382, 2012
# DNMT1 inh conf: DNMT1 methyltransferase inhibitor retest, confirmation, biochemical, molecular beacon, fluorescence, single concentration | shares compounds with DNMT1 inh | DNMT1 molecular beacon HinP1I cleavage | inhibition, % at 10 µM | 8% of 2,300 active;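 active = average inhibition of at least 30% in the single-concentration confirmation test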
# Beacon interf: counter-screen for DNMT1 inhibitors: spectral interference. shares compounds with DNMT1 inh. DNMT1 molecular beacon spectral interference counterscreen, fluorescence 485/520. activation (fluorescence interference), % at 10 µM. 1% of 2,300 active. AID 602387;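 active = activation of at least 30% at 10 µM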;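 also: DNMT1 catalytic domain with a HinP1I cleavage step and a FAM/dabcyl DNA beacon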
# An asterisk follows results filed as active; · = no result given. A selection: hits, their analogues and other compounds. The true share with any hit is near 1.5%. Unless noted, no rule for the calls is given here.
SMILES,DNMT1 inh,CASP6 VEID inh,HCV NS3 hel inh,NSD2 HMT inh,NS3 hel confirm,FID counter trip,others
CCC(=O)N[C@@H]1CC[C@@H](CC(=O)NCc2ccc(OC)cc2)O[C@@H]1CO,·,2.9,·,·,·,·,
CC(=O)N1N=C(c2ccccc2)CC1c1cccs1 (stereo not drawn),3.0,-2.1,9.7,-4.0,·,·,
CCOC(=O)c1sc(N(Cc2ccccc2)C(=O)CCl)nc1C,9.2,-0.3,0.6,·,·,·,
COc1ccc(S(=O)(=O)N[C@@H]2C=C[C@@H](CC(=O)N3CCC(Cc4ccccc4)CC3)O[C@H]2CO)cc1,·,-2.0,·,·,·,·,
CCS(=O)(=O)C1=NN2C(=N)/C(=C\c3ccc(SCc4ccco4)o3)C(=O)N=C2S1,99.3*,·,36.7*,95.4*,65.4*,22.4,DNMT1 interf DR=>99;DNMT1 inh conf=50.5*;Beacon interf=0.8
CCOc1ccccc1NC(=O)C(=O)CC(=O)c1ccc(OC)cc1,1.4,9.4,37.1*,-1.4,-33.2,-0.9,
CN(C)C(=O)c1cccc(-c2ccc([C@@H]3[C@@H](CO)N4CCCCN(C(=O)C5CCCC5)C[C@@H]34)cc2)c1,·,-0.6,·,·,·,·,
Cc1cc(NC(=O)C2CC(=O)N(c3ccccc3C)C2)no1 (stereo not drawn),2.1,-2.5,36.0*,1.6,-9.3,-0.3,
O=[N+]([O-])c1ccc(C(O)CN2CCOCC2)cc1 (stereo not drawn),-0.3,-3.9,-5.5,·,·,·,
Cc1noc(C)c1NC(=O)Nc1ccc2c(c1)CC(=O)N([C@H](C)CO)C[C@H](C)[C@@H](CN(C)Cc1ccccc1)O2,·,-1.3,·,·,·,·,
CCCCC(=O)NC(=S)Nc1cc(C(=O)O)ccc1Cl,5.7,·,54.6*,-3.4,-16.9,1.4,
Cc1[nH]c(C)c(S(=O)(=O)N(Cc2ccccc2)C(C)(C)C)c1C(=O)N1CCCC1,0.6,1.6,38.1*,5.4,-9.7,-32.7,
Cc1cc(=O)oc2cc(NC(=O)c3cccc(S(C)(=O)=O)c3)ccc12,-9.1,-0.9,10.8,-1.3,·,·,
O=c1[nH]c2cc3c(cc2cc1CN(Cc1ccccc1)Cc1nnnn1Cc1ccco1)OCCO3,4.2,·,11.9,22.2,·,·,
C[C@@H]1CN([C@H](C)CO)S(=O)(=O)c2ccc(C#CC3(O)CCCC3)cc2O[C@H]1CN(C)C(=O)c1ccccc1,·,2.1,·,·,·,·,
COc1ccc(CN(C)C[C@@H]2Oc3c(NS(=O)(=O)c4ccc(F)cc4)cccc3C(=O)N([C@@H](C)CO)C[C@H]2C)cc1,·,0.8,·,·,·,·,
CC(C)NC(=O)N(C)C[C@@H]1OCCCC[C@@H](C)Oc2ccc(NC(=O)CCCN(C)C)cc2C(=O)N([C@@H](C)CO)C[C@H]1C,·,-1.7,·,·,·,·,
CCOC(=O)c1ccc(NC(=O)c2cc(C)nn2-c2ccccc2)cc1,1.3,5.1,45.6*,41.3,-11.6,-31.6,
COc1ccc2ccccc2c1C1CC(=O)N2CN(Cc3ccco3)CSC2=C1C#N (stereo not drawn),-27.0,3.3,47.3*,·,45.8*,-34.9,
COc1cc(/C=C2\C(=O)ON=C2c2ccccc2)cc(Br)c1O,5.7,-1.5,38.3*,27.6,31.8,1.4,
Cc1nc(Nc2ccc(S(N)(=O)=O)cc2)oc1C,-0.2,·,81.0*,1.1,-12.5,0.8,
Cc1cccc(NS(=O)(=O)c2nnc(NC(=O)c3ccc(C)c(C)c3)s2)c1,-2.3,6.0,-2.2,·,·,·,
CN1CCN(C(=O)C[C@@H]2CC[C@@H](NS(=O)(=O)c3cccc(F)c3)[C@@H](CO)O2)CC1,·,-1.2,·,·,·,·,
Nc1nc(-c2ccco2)c(-c2ccco2)s1,51.2*,·,48.8*,4.1,-16.4,18.4,DNMT1 inh conf=3.0;Beacon interf=28.9
Cc1ccc2c(c1)c1c(n2CC(O)CN2CCOCC2)CCCC1 (stereo not drawn),·,·,-22.1,·,·,·,
SMILES,DNMT1 inh,CASP6 VEID inh,HCV NS3 hel inh,NSD2 HMT inh,NS3 hel confirm,FID counter trip,others
O=c1[nH][nH]c2c(N=Cc3ccccc3O)ccc(F)c12,118.0*,97.0*,52.7*,·,17.8,23.5,
CNC[C@@H]1Oc2cc(C#Cc3ccccn3)ccc2S(=O)(=O)N([C@H](C)CO)C[C@H]1C,·,-1.9,·,·,·,·,
Cc1cc(C)c[n+](-c2[nH]c(=O)sc2/C=N/N=C(\[O-])c2cccnc2)c1,3.5,1.9,36.2*,27.6,-11.0,2.2,
COc1cccc(-c2ccc([C@H]3[C@@H](CO)N4C(=O)CN(C(=O)CN5CCOCC5)C[C@@H]34)cc2)c1,·,1.3,·,·,·,·,
COc1ccccc1NC(=O)/C=C\c1ccco1,-2.4,0.8,52.7*,0.3,-10.3,-0.8,
C[C@H](CO)N1C[C@H](C)[C@@H](CN(C)C(=O)c2ccc(F)cc2)Oc2ncc(-c3ccc(F)cc3)cc2C1=O,·,5.2,·,·,·,·,
CCOc1ccc(/C=C/C(=O)c2cc(Br)ccc(=O)c2O)cc1,68.0*,16.6,58.9*,2.5,77.0*,5.4,DNA FID DR=>79.4;DNMT1 inh conf=10.2;Beacon interf=4.0
O=C(O)c1ccc(-n2c(O)c(C=C3N=c4ccccc4=N3)sc2=S)cc1,-1.2,26.0,2.0,1.2,·,·,
CCC(=Nc1ccc(N)cc1)C1=C(O)C(C(=O)OC)C(C)(C)CC1=O (stereo not drawn),-29.9,·,47.0*,0.1,-15.5,-12.3,
O=C(Cc1ccccc1Cl)Nc1ccc(S(=O)(=O)Nc2nccs2)cc1,-0.8,4.0,-2.9,3.2,·,·,
O=C(Nc1ccccc1)c1ccc2nc(-c3ccco3)c(-c3ccco3)nc2c1,83.2*,·,45.8*,0.8,78.0*,52.9*,DNMT1 inh conf=4.1;Beacon interf=3.7
Cc1cccc(NC(=S)NC(=O)/C=C/c2ccco2)n1,2.5,·,76.9*,4.2,-13.6,-9.2,
O=C(/C=C/c1ccco1)NCc1ccc(F)cc1,-5.3,2.9,13.2,3.1,·,·,
